ChEMBL document CHEMBL1127039, “Nonpeptide angiotensin II antagonists derived from 4H-1,2,4-triazoles and 3H-imidazo[1,2-b][1,2,4]triazoles” (J Med Chem, 1993)
Values belong to the molecule of their own block, whether it stands above or below them. Activity calls are given as the source filed them. The rule behind the calls is not given here.

Experiments:
[1] = target: T1, Type-1 angiotensin II receptor (Oryctolagus cuniculus, UniProt P34976); experiment: Displacement of [125I]-Sar1-Ile8-A II at the rabbit aorta angiotensin II receptor, type 1; type: tissue-based
T1 sequence (P34976 whole entry): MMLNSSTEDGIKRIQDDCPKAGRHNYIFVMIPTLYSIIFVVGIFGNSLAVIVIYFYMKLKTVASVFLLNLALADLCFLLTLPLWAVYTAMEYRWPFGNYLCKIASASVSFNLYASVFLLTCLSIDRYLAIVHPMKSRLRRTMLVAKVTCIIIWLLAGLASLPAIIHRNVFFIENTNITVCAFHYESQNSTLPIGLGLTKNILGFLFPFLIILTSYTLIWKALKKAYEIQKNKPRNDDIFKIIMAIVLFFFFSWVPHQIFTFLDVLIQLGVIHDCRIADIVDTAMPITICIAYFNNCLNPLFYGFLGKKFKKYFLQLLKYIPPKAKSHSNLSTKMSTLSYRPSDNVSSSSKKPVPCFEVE
Procedure, shortened: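 Rabbit aorta membranes in 50 mM Tris-HCl pH 7.4, 5 mM MgCl2, 0.2 mg/mL bacitracin; 0.2% BSA only in original version. Nonspecific binding with 1 μM unlabeled Sar1Ile8-AII. Filtration, gamma counting. Duplicate tubes, five concentrations; IC50 from nonlinear regression of displacement curves, sometimes averaged over separate assays.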

[2] = test system: Rattus norvegicus; experiment: Peak inhibition of A II pressor response in conscious normotensive rats after peroral administration of 30 mg/kg of drug; type: functional; conditions: route oral
Procedure, shortened: (§1)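 Male Sprague-Dawley rats (300–400 g) catheterized under methohexital, recovered overnight, conscious. Compound given iv (saline or NaHCO3/saline/water vehicle) or po, with food withheld for oral dosing. AII 0.1 μg/kg iv bolus given at -45, -30 and -15 min, then at 5–60 min and every 30 min afterwards. Peak percent inhibition of the AII ΔMAP response, averaged over at least two rats.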

[3] = test system: Rattus norvegicus; experiment: Time from onset of action until significant (i.e., >= 30%) inhibition of pressor response no longer observed (30 mg/kg peroral route).; type: functional
Procedure, shortened: (§2)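 Same conscious-rat AII challenge protocol: AII 0.1 μg/kg iv boluses repeated after iv or po dosing, ΔMAP recorded. Duration is the time from onset until inhibition falls below 30% and stays below 30% for two further AII challenges. Averaged over at least two rats.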

[4] = test system: Rattus norvegicus; experiment: Peak inhibition of A II pressor response in conscious normotensive rats after intravenous administration of 3 mg/kg of drug (2 animals treated); type: functional; procedure, shortened: as §1
[5] = test system: Rattus norvegicus; experiment: Peak inhibition of A II pressor response in conscious normotensive rats after peroral administration of 3 mg/kg of drug (3 animals treated); type: functional; conditions: route oral; procedure, shortened: as §1
[6] = test system: Rattus norvegicus; experiment: Time from onset of action until significant (i.e., >= 30%) inhibition of pressor response no longer observed (3 mg/kg intravenous route).; type: functional; procedure, shortened: as §2
[7] = test system: Rattus norvegicus; experiment: Time from onset of action until significant (i.e., >= 30%) inhibition of pressor response no longer observed (3 mg/kg peroral route); type: functional; procedure, shortened: as §2
[8] = test system: Rattus norvegicus; experiment: Time from onset of action until significant (i.e., >= 30%) inhibition of pressor response no longer observed (10 mg/kg intravenous route).; type: functional; procedure, shortened: as §2
[9] = test system: Rattus norvegicus; experiment: Peak inhibition of A II pressor response in conscious normotensive rats after intravenous administration of 10 mg/kg of drug (3 animals treated); type: functional; procedure, shortened: as §1
[10] = test system: Rattus norvegicus; experiment: Peak inhibition of A II pressor response in conscious normotensive rats after intravenous administration of 3 mg/kg of drug (4 animals treated); type: functional; procedure, shortened: as §1
[11] = test system: Rattus norvegicus; experiment: Time from onset of action until significant (i.e., >= 30%) inhibition of pressor response no longer observed (3 mg/kg intravenous route); type: functional; procedure, shortened: as §2
[12] = organism: Rattus norvegicus; experiment: In vitro antagonistic activity by displacement of [125I]-Sar1-Ile8-A II at the rat adrenal cortical […] AT1 receptor; type: functional
[13] = test system: Rattus norvegicus; experiment: Peak inhibition of A II pressor response in conscious normotensive rats after peroral administration of 0.3 mg/kg of drug (2 animals treated); type: functional; conditions: route oral; procedure, shortened: as §1
[14] = test system: Rattus norvegicus; experiment: Peak inhibition of A II pressor response in conscious normotensive rats after peroral administration of 3 mg/kg of drug (4 animals treated); type: functional; conditions: route oral; procedure, shortened: as §1
[15] = test system: Rattus norvegicus; experiment: Time from onset of action until significant (i.e., >= 30%) inhibition of pressor response no longer observed (0.3 mg/kg intravenous route); type: functional; procedure, shortened: as §2
[16] = test system: Rattus norvegicus; experiment: Time from onset of action until significant (i.e., >= 30%) inhibition of pressor response no longer observed (0.3 mg/kg peroral route).; type: functional; procedure, shortened: as §2
[17] = test system: Rattus norvegicus; experiment: Peak inhibition of A II pressor response in conscious normotensive rats after intravenous administration of 0.3 mg/kg of drug (4 animals treated); type: functional; procedure, shortened: as §1
[18] = test system: Rattus norvegicus; experiment: Peak inhibition of A II pressor response in conscious normotensive rats after peroral administration of 1 mg/kg of drug (2 animals treated); type: functional; conditions: route oral; procedure, shortened: as §1
[19] = test system: Rattus norvegicus; experiment: Time from onset of action until significant (i.e., >= 30%) inhibition of pressor response no longer observed (1 mg/kg peroral route); type: functional; procedure, shortened: as §2
[20] = test system: Rattus norvegicus; experiment: Peak inhibition of A II pressor response in conscious normotensive rats after intravenous administration of 0.3 mg/kg of drug (2 animals treated); type: functional; procedure, shortened: as §1
[21] = test system: Rattus norvegicus; experiment: Peak inhibition of A II pressor response in conscious normotensive rats after intravenous administration of 1 mg/Kg of drug (2 animals treated); type: functional; procedure, shortened: as §1
[22] = test system: Rattus norvegicus; experiment: Time from onset of action until significant (i.e., >= 30%) inhibition of pressor response no longer observed (1 mg/Kg intravenous route).; type: functional; procedure, shortened: as §2
[23] = test system: Rattus norvegicus; experiment: Peak inhibition of A II pressor response in conscious normotensive rats after peroral administration of 0.3 mg/kg of drug (2 animals treated); Not active; type: functional, organism-based; design: dose 0.3 mg/kg; procedure, shortened: as §1
[24] = test system: Rattus norvegicus; experiment: Time from onset of action until significant (i.e., >= 30%) inhibition of pressor response no longer observed (0.3 mg/kg peroral route)); Not active; type: functional, organism-based; procedure, shortened: as §2
[25] = test system: Rattus norvegicus; experiment: Time from onset of action until significant (i.e., >= 30%) inhibition of pressor response no longer observed (1 mg/kg intravenous route); type: functional; procedure, shortened: as §2
[26] = test system: Rattus norvegicus; experiment: Peak inhibition of A II pressor response in conscious normotensive rats after intravenous administration of 1 mg/kg of drug (2 animals treated); type: functional; procedure, shortened: as §1
[27] = test system: Rattus norvegicus; experiment: Peak inhibition of A II pressor response in conscious normotensive rats after peroral administration of 3 mg/kg of drug (results shown for 3 out of 4 animals); type: functional; conditions: route oral; procedure, shortened: as §1
[28] = test system: Rattus norvegicus; experiment: Time from onset of action until significant (i.e., >= 30%) inhibition of pressor response no longer observed (0.3 mg/kg peroral route); Not active; type: functional, organism-based; procedure, shortened: as §2

- IC50 [1]: 0.015 µM
SMILES: CCCCc1nnc(SCc2ccccc2)n1Cc1ccc(NC(=O)c2ccccc2C(=O)O)cc1
- inhibition in vivo at 30 mg/kg [2]: 33%
- Duration [3]: 0.4 h

SMILES: CCCCc1nnc(SCc2ccc(Cl)cc2)n1Cc1ccc(-c2ccccc2-c2nn[nH]n2)cc1
- inhibition in vivo at 3 mg/kg [4]: 62%
- inhibition in vivo at 3 mg/kg [5]: 50%
- Duration [6]: 1 h
- Duration [7]: 1.5 h

- IC50 [1]: 0.54 µM
SMILES: CCCCc1nnc(SCC(=O)OC)n1Cc1ccc(-c2ccccc2C(=O)O)cc1
- Duration [8]: 0.9 h
- inhibition in vivo at 10 mg/kg [9]: 93%

- IC50 [1]: 0.0066 µM
SMILES: CCCCc1nnc(SCc2ccc([N+](=O)[O-])cc2)n1Cc1ccc(-c2ccccc2-c2nn[nH]n2)cc1
- inhibition in vivo at 3 mg/kg [10]: 65%
- Duration [11]: 1.4 h

- IC50 [12]: 0.019 µM
SMILES: CCCCc1nc(Cl)c(CO)n1Cc1ccc(-c2ccccc2-c2nnn[nH]2)cc1 [LOSARTAN]
- inhibition in vivo at 0.3 mg/kg [13]: 36%
- inhibition in vivo at 3 mg/kg [14]: 94%
- Duration [15]: 5.5 h
- Duration [16]: >3.5 h
- Duration [7]: >4.5 h
- inhibition in vivo at 0.3 mg/kg [17]: 52%

SMILES: CCCCc1nc(Cl)c(C(=O)O)n1Cc1ccc(-c2ccccc2-c2nn[nH]n2)cc1 [CARBOXYLIC ACID METABOLITE]
- inhibition in vivo at 0.3 mg/kg [13]: 63%
- inhibition in vivo at 1 mg/kg [18]: 72%
- Duration [15]: >29 h
- Duration [16]: 2.8 h
- Duration [19]: >7 h
- inhibition in vivo at 0.3 mg/kg [20]: 100%

- IC50 [1]: 0.011 µM
SMILES: CCCCc1nnc([S+]([O-])Cc2ccc(Cl)cc2)n1Cc1ccc(-c2ccccc2-c2nn[nH]n2)cc1 (stereo not drawn)
- Inhibition [21]: 42%
- Duration [22]: 0.1 h

- IC50 [1]: 0.0033 µM
SMILES: CCCCc1nnc(SCc2ccccc2C(=O)O)n1Cc1ccc(NC(=O)c2ccccc2C(=O)O)cc1
- inhibition [23]: inactive
- Duration [15]: 0.9 h
- Duration [24]: inactive
- Duration [25]: 1.4 h
- inhibition in vivo at 0.3 mg/kg [17]: 74%
- inhibition in vivo at 1 mg/kg [26]: 100%

- IC50 [1]: 0.0015 µM
SMILES: CCCCc1nnc(SCc2ccccc2C(=O)O)n1Cc1ccc(-c2ccccc2-c2nn[nH]n2)cc1
- inhibition in vivo at 0.3 mg/kg [13]: 0%
- inhibition in vivo at 3 mg/kg [27]: 54%
- Duration [15]: 5.5 h
- Duration [7]: >6 h
- inhibition in vivo at 0.3 mg/kg [20]: 100%
- Duration [28]: inactive
